Only some compounds are listed: those with a hit (about 2.7% of all), similar ones and a draw of the others.
MC4R antag cAMP: human MC4R antagonism in cAMP assay; P32245; MC4R-expressing cells, MTII-stimulated cAMP, LANCE TR-FRET; inhibition, % at 6.5 µM; actives 0.48% (n = 360,000);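 active = inhibition above its plate's cutoff, the mean of tested wells on that plate plus 3 SD, cut at about 29% in these data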
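Assay system: human MC4R-expressing U2OS cells; reagent: Melanotan II stimulation of cells; dosing: 6.5 µM single dose; timing: compound 30 min, challenge 1 h, detection 1 h; signal: TR-FRET cAMP assay; replicates: one well per compound, no replicates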
PG9 Ab binder: small molecules binding HIV-1 gp120 antibody PG9 | actives 0.43% (n = 360,000) | AID 624416 | TR-FRET gp120-PG9 antibody binding | inhibition, % at 6.7 µM; in the data active = inhibition above about 8.5%
Rev-erbA mod: modulators of human Rev-erb alpha DNA binding. activity, % at 10 µM. Rev-erbα–FITC-DNA binding, fluorescence polarization, 90 min. P20393. actives 0.79% (n = 370,000);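 active = activity above about 14%, limit read from the data; passing the limit was not always enough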
Target sequence (P20393 whole entry, looked up): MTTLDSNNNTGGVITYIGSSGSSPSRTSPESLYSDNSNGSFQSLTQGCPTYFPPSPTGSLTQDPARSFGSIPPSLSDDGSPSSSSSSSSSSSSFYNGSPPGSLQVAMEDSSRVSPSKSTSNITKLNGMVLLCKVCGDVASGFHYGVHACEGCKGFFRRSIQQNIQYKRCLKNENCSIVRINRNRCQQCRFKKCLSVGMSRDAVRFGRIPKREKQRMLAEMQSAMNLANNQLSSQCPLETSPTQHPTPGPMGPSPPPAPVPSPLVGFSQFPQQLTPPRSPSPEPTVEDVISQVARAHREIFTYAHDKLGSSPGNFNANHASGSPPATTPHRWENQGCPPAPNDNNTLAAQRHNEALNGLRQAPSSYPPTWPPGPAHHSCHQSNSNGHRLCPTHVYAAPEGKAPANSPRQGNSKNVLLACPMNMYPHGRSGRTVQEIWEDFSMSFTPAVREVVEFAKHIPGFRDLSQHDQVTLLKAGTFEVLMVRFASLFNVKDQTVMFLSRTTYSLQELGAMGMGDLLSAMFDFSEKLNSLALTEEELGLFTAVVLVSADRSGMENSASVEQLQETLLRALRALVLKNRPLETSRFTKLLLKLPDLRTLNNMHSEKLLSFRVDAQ
MC4R ag barr: activates human MC4R beta-arrestin recruitment. U2OS MC4R beta-arrestin complementation, luminescence; percent of melanotan II response, DMSO zero. P32245. activation, % at 8.9 µM. AID 540308. actives 0.98% (n = 360,000);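 active = activation above a per-plate cutoff, the mean activation of sample wells on that plate plus 3 SD, cut at about 8% in these data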
NR2E3 ag-1: human photoreceptor-specific nuclear receptor agonism; Q9Y5X4; CHO-S Gal4-NCOR/VP16-NR2E3 two-hybrid, luciferase; inhibition of corepressor binding, % at 3.98 µM; actives 0.35% (n = 360,000); AID 602229;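 active = inhibition above the mean of all tested compounds plus 3 SD, cut at about 70% in these data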;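 also: higher means lower luciferase signal from less NR2E3 corepressor binding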
NR2E3 ag-2: NR2E3 (human) agonism | Q9Y5X4 | GST-NR2E3/biotin-RetCOR TR-FRET, 1536-well | inhibition of corepressor binding, % at 4.78 µM | actives 0.12% (n = 320,000) | AID 2300;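 active = percent inhibition above the cutoff of mean plus 3 SD of all tested compounds, set per screening campaign, cut at about 20% in these data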
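Format: 1536-well format; test system: GST-NR2E3 and biotin-RetCOR proteins; read-out basis: percent inhibition of TR-FRET ratio; timing: 5 h incubation at 4 °C; detection: time-resolved FRET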
Hits are given with their value; - = inactive; . = no result shown.

SMILES | MC4R antag cAMP | PG9 Ab binder | Rev-erbA mod | MC4R ag barr | NR2E3 ag-1 | NR2E3 ag-2
COc1cc(/C=C/C(=O)OCC(=O)Nc2cc(S(=O)(=O)N(C)C)ccc2Cl)ccc1O | - | - | - | 8.9 | - | -
O=C(NC(=S)Nc1ccccc1N1CCCCC1)c1ccccc1 | - | - | - | 9.1 | - | -
Cc1onc(-c2c(F)cccc2Cl)c1C(=O)OCC(=O)NC(=O)NCC(C)C | - | - | - | - | - | -
CC(C)N(Cc1ccccc1)CC(O)COc1ccc(S(=O)(=O)N2CCOCC2)cc1Cl (centres undefined) | - | - | - | - | - | -
COc1ccc(OC)c2c1sc(=NC(=O)C(C)(C)C)n2C | - | - | - | - | - | -
CCOC(=O)CN(Cc1sccc1C)C(=O)Nc1cccc(OC)c1 | - | - | - | - | - | -
Cc1cc(-c2ccc(Cl)cc2)oc(=O)c1NC(=O)c1ccccc1 | - | - | - | - | - | -
CCOC(=O)Cn1nc(-c2ccccc2)c2cnc3ccc(CC)cc3c21 | - | - | - | 8.4 | - | -
CC(C)OCCc1cccc[n+]1[O-] | . | . | . | . | - | .
O=C(NCCCCCCCN1CCCCCCC1)C(C1CCCCC1)C1CCCCC1 | - | - | - | - | - | .
O=C(COc1ccc(/C=N/NC(=O)c2cc3ccccc3o2)cc1Cl)Nc1ccccc1 | - | . | . | 20.3 | - | -
CCOC(=O)c1cc(-c2ccccc2)sc1NC(=O)CC(C)C | - | - | - | - | - | -
O=c1[nH]c(SCc2ccccc2Cl)nc2c1cnn2-c1ccccc1 | - | - | - | 9.3 | - | -
O=C(CN1C(=O)c2cccc3cccc1c23)N1CCN(c2ccc(F)cc2)CC1 | - | - | - | - | - | -
Cc1cc(N2C(=O)C(O)=C(C(=O)c3cc4ccccc4o3)C2c2ccc(OC(C)C)cc2)no1 (centres undefined) | - | - | - | - | - | -
Cc1ccc2nc(N(CCCN(C)C)C(=O)c3ccc(S(=O)(=O)N4CCc5ccccc5C4)cc3)sc2c1 | - | - | - | 8.7 | - | -
O=C(Nc1cc(Cl)cc(Cl)c1)C(c1ccccc1)N1CCCCC1 (centres undefined) | - | - | - | - | - | -
CC(C)(C)OC(=O)NCCc1nnc(SCc2ccccc2Cl)o1 | - | - | - | - | - | -
CCOc1cc(N2CCOCC2)c(OCC)cc1NC(=O)c1cc(S(=O)(=O)N2CCOCC2)ccc1Cl | - | - | - | - | - | .
CC(=O)Nc1ccc(S(=O)(=O)Nc2nccc(C)n2)cc1 | - | - | - | - | - | -
COc1ccc(CNc2ncnc3sccc23)cc1OC | - | - | - | - | 79.9 | -
Cc1cccc2cc(C(c3nnnn3Cc3ccccc3)N3CCN(C)CC3)c(=O)[nH]c12 (centres undefined) | - | . | . | - | - | -
C[C@H]1[C@@H](Cc2cc(Cl)cc(Cl)c2)N(c2ccccc2)c2ccccc2CN1Cc1ccccc1 | . | - | - | . | . | .
Cc1cc(C)c2sc(N(CCN(C)C)C(=O)CCS(=O)(=O)c3ccccc3)nc2c1 | - | - | - | 9.2 | - | -
Cc1ccc(C)c(OCCC(=O)OCc2csc(CC(=O)Nc3ccccc3C)n2)c1 | - | - | - | - | - | .
SMILES | MC4R antag cAMP | PG9 Ab binder | Rev-erbA mod | MC4R ag barr | NR2E3 ag-1 | NR2E3 ag-2
C=CCn1c(SCC(=O)Nc2nnc(CC)s2)nnc1-c1ccncc1 | - | - | - | - | - | -
COc1cccc(-c2sc3ccc(OC)cc3c2-c2ccc(OCCN(C)C)cc2)c1 | - | - | - | 10.2 | - | .
CC(C)c1ccc(NC(=O)Nc2nnc([C@@H]3C[C@H](O)[C@@H](CO)O3)s2)cc1 | - | - | - | - | - | .
O=c1[nH]c(/C=C/c2ccccc2[N+](=O)[O-])nc2ccccc12 | - | - | - | 8.8 | - | -
CCOC(=O)Nc1ccc(OC(=O)Oc2ccc(NC(=O)OCC)cc2)cc1 | - | - | - | 9.5 | - | .
COC(=O)c1ccccc1NC(=O)CN1C(=O)NC2(CCCCCCC2)C1=O | - | - | - | - | - | -
c1ccc2c(c1)[nH]c1c3ccccc3sc21 | - | - | - | 8.3 | - | -
O=C(CSc1nc2ccccc2nc1SCC(=O)N1CCCCC1)N1CCCCC1 | - | 22 | - | - | - | -
COc1ccc2sc(N(CCCN(C)C)C(=O)c3ccc(S(=O)(=O)N4CCc5ccccc5C4)cc3)nc2c1 | - | - | - | 32 | - | -
COc1ccc(OC)c(Nc2nc(-c3ccncc3)nc3ccccc23)c1 | - | - | - | 13 | - | .
COC(=O)c1sc2ncccc2c1OCc1c(Cl)cccc1Cl | - | - | - | 20 | - | -
O=C(O)c1ccccc1OC(C(=O)Nc1cc(Cl)cc(Cl)c1)c1ccccc1 (centres undefined) | - | - | - | 9.3 | - | -
O=C(CSc1nnc(-c2ccc(Cl)s2)o1)N1CCCc2ccccc21 | - | - | - | - | - | .
COC(=O)C1=C(C)N(Cc2ccccc2)C(=NCc2cccc(C(F)(F)F)c2)N[C@H]1c1cccc(C(F)(F)F)c1 | - | . | . | 21 | - | .
Cc1ccc(C)c(NS(=O)(=O)c2ccc3c(c2)Cc2cc(S(=O)(=O)Nc4cc(C)ccc4C)ccc2-3)c1 | - | - | - | 8.8 | - | -
COC(=O)C1=C(C)N(Cc2ccccc2)C(=NCc2cccc(C(F)(F)F)c2)N[C@H]1c1cccc(F)c1 | - | - | - | 13 | - | -
COc1c(C(CC(C)C)OC(C)=O)ccc2c1C(=O)OCc1cc(C)cc(O)c1O2 (centres undefined) | - | - | - | 8.6 | - | -
O=C(CSc1ccc(Cl)cc1)Nc1ccccc1N1CCN(C(=O)c2ccc(Cl)cc2)CC1 | - | - | - | - | - | -
COc1ccc(-c2ccc3c(N)c(C(=O)c4cccc(OC)c4)sc3n2)cc1 | - | - | - | - | - | -
CN(C)CCCN(C(=O)c1ccc(S(=O)(=O)N2CCc3ccccc3C2)cc1)c1nc2ccc(F)cc2s1 | - | - | - | 17 | - | -
CCCCn1c(NC(=O)c2ccc(F)cc2)c(C#N)c2nc3ccccc3nc21 | . | . | . | . | . | 22
CC(=O)n1cc(N(C(=O)CCl)c2ccccc2)c2ccccc21 | - | - | - | 17 | - | -
O=C(NC1CCCc2c1cnn2-c1ccccc1F)c1ccccn1 (centres undefined) | - | - | - | - | - | -
O=C(c1ccccc1)c1c2c(cc3sc4ccccc4[n+]13)-c1cccc3cccc-2c13 | - | - | - | 26 | - | -
Cc1ccc(NC(=S)Nc2cc(-c3ccccc3)[nH]n2)cc1Cl | - | - | - | 8.9 | - | -
CCNc1nc(NCC)nc(SCCOC(=O)Nc2ccc(Cl)cc2Cl)n1 | - | - | - | 8.9 | - | -
Cc1ccc(SCCC(=O)Nc2ccccc2C(=O)NC2CCCCC2)cc1 | - | - | - | 9.4 | - | -

Source: PubChem BioAssay (several laboratories)
